Measured values from ChEMBL document CHEMBL4477176, “Cyclopenta[b]benzofuran and Secodammarane Derivatives from the Stems of Aglaia stellatopilosa” (2016).
Active and inactive are the calls of the source. The calls are words filed in the database; no cut-off is given here.

Columns and labels:
Escherichia coli = experiment: Antibacterial activity against Escherichia coli NBRC 3301 assessed as growth inhibition at 25 to 200 uM incubated for 24 hrs by microtiter plate based assay; format: functional, organism-based
Summary of the method: (§1)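 Bacteria grown in Luria–Bertani broth; inoculum from fresh culture, serially diluted to 1 × 10^5 cells/mL. Samples dissolved in DMSO at 200 μM and serially 2-fold diluted down to 25 μM in 96-well plates. Incubated at 28 °C for 24 h. OD600 read before and after incubation. MIC taken as the lowest concentration giving ≥90% growth reduction. Triplicates.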

Pseudomonas aeruginosa = experiment: Antibacterial activity against Pseudomonas aeruginosa NBRC 12689 assessed as growth inhibition at 25 to 200 uM incubated for 24 hrs by microtiter plate based assay; format: functional, organism-based; summary of the method: as §1
HT-29 = experiment: Cytotoxicity against human HT-29 cells assessed as growth inhibition by SRB assay; format: functional; conditions: read-out: ED50 (the source's name)
MCF7 = experiment: Cytotoxicity against human MCF7 cells assessed as growth inhibition by SRB assay; format: functional
Rhodotorula glutinis = experiment: Antimicrobial activity against Rhodotorula glutinis NBRC 1125 assessed as growth inhibition at 25 to 200 uM incubated for 24 hrs by microtiter plate based assay; format: functional, organism-based
Summary of the method: (§2)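 Yeasts grown in Sabouraud dextrose broth; inoculum 1 × 10^6 cells/mL. Samples dissolved in DMSO at 200 μM and 2-fold diluted down to 25 μM in 96-well plates. Incubated at 28 °C for 24 h. OD600 read before and after incubation. MIC taken as the lowest concentration giving ≥90% growth reduction. Three replicates.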

Porphyromonas gingivalis = experiment: Antibacterial activity against Porphyromonas gingivalis CCUG 25893 assessed as growth inhibition at 25 to 200 uM incubated for 24 hrs by microtiter plate based assay; format: functional; summary of the method: as §1
Malassezia furfur = experiment: Antimicrobial activity against Pityrosporum ovale CCUG 24229 assessed as growth inhibition at 25 to 200 uM incubated for 24 hrs by microtiter plate based assay; format: functional; summary of the method: as §2
Bacillus subtilis [1] = experiment: Antibacterial activity against Bacillus subtilis NBRC 3134 assessed as growth inhibition at 25 to 200 uM incubated for 24 hrs by microtiter plate based assay; format: functional; summary of the method: as §1
NCI-H460 = experiment: Cytotoxicity against human NCI-H460 cells assessed as growth inhibition by SRB assay; format: functional
Micrococcus luteus = experiment: Antibacterial activity against Micrococcus luteus NBRC 12708 assessed as growth inhibition at 25 to 200 uM incubated for 24 hrs by microtiter plate based assay; format: functional, organism-based; summary of the method: as §1
Saccharomyces cerevisiae = experiment: Antimicrobial activity against Saccharomyces cerevisiae ATCC 9763 assessed as growth inhibition at 25 to 200 uM incubated for 24 hrs by microtiter plate based assay; format: functional, organism-based; summary of the method: as §2
Aspergillus niger = experiment: Antifungal activity against Aspergillus niger NBRC 4066 assessed as growth inhibition at 25 to 200 uM incubated for 48 hrs by microtiter plate based assay; format: functional
Summary of the method: as §2, with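 “Aspergillus niger” for “Yeasts”, “48” for “24”, “inhibition.” for “growth reduction.”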

Bacillus subtilis [2] = experiment: Antibacterial activity against Bacillus subtilis NBRC 3134 assessed as growth inhibition at 20 uM incubated for 24 hrs by microtiter plate based assay; format: functional; conditions: NBRC 3134, 24 h, read-out: GI
Staphylococcus aureus [3] = experiment: Antibacterial activity against Staphylococcus aureus NBRC 12732 assessed as growth inhibition at 25 to 200 uM incubated for 24 hrs by microtiter plate based assay; format: functional; summary of the method: as §1
Staphylococcus aureus [4] = experiment: Antibacterial activity against Staphylococcus aureus NBRC 12732 assessed as growth inhibition at 80 uM incubated for 24 hrs by microtiter plate based assay; format: functional; conditions: NBRC 12732, 24 h, read-out: GI

| Structure (SMILES) | growth inhibition (GI) (Escherichia coli) | growth inhibition (GI) (Pseudomonas aeruginosa) | EC50 (HT-29) | GI50 (MCF7) | growth inhibition (GI) (Rhodotorula glutinis) | growth inhibition (GI) (Porphyromonas gingivalis) | growth inhibition (GI) (Malassezia furfur) | growth inhibition (GI) (Bacillus subtilis [1]) | GI50 (NCI-H460) | growth inhibition (GI) (Micrococcus luteus) | growth inhibition (GI) (Saccharomyces cerevisiae) | growth inhibition (GI) (Aspergillus niger) | inhibition of growth at 20 µM (Bacillus subtilis [2]) | growth inhibition (GI) (Staphylococcus aureus [3]) | inhibition of growth at 80 µM (Staphylococcus aureus [4]) |
| --- | --- | --- | --- | --- | --- | --- | --- | --- | --- | --- | --- | --- | --- | --- | --- |
| C=C(C)[C@@H]1CC[C@]2(C)[C@H](CC[C@@H]3[C@@H]([C@](C)(O)CC[C@@H](O)C(C)(C)O)CC[C@]32C)[C@@]1(C)CCC(=O)OC | inactive | inactive | > 10 µM | > 10 µM | inactive | 60 - 89% | inactive | >=90% | > 10 µM | inactive | inactive | 60 - 89% | ≥ 90% | >=90% | ≥ 90% |
| COC(=O)C(C)(C)[C@@H]1CC[C@]2(C)[C@H](CC[C@@H]3[C@@H]([C@](C)(O)CC[C@@H](O)C(C)(C)O)CC[C@]32C)[C@@]1(C)CC(=O)O | inactive | inactive | > 10 µM | > 10 µM | inactive | inactive | inactive | inactive | > 10 µM | inactive | inactive | inactive | – | inactive | – |
| COC(=O)C(C)(C)[C@@H]1CC[C@]2(C)[C@H](CC[C@@H]3[C@@H]([C@](C)(O)CC[C@@H](O)C(C)(C)O)CC[C@]32C)[C@@]1(C)CC=O | inactive | inactive | > 10 µM | > 10 µM | inactive | inactive | inactive | inactive | > 10 µM | inactive | inactive | inactive | – | 60 - 89% | – |
| COC(=O)C(C)(C)[C@@H]1CC[C@]2(C)[C@H](CC[C@@H]3[C@@H]([C@]4(C)CC[C@H](C(C)(C)O)O4)CC[C@]32C)[C@@]1(C)/C=C/NC=O | inactive | inactive | > 10 µM | > 10 µM | inactive | inactive | inactive | inactive | > 10 µM | inactive | inactive | inactive | – | inactive | – |
| COC(=O)C(C)(C)[C@@H]1CC[C@]2(C)[C@H](CC[C@@H]3[C@@H]([C@](C)(O)CC[C@@H](O)C(C)(C)O)CC[C@]32C)[C@@]1(C)/C=C/NC=O | inactive | inactive | > 10 µM | > 10 µM | inactive | 60 - 89% | 60 - 89% | inactive | > 10 µM | inactive | inactive | inactive | – | inactive | – |
